ChEMBL document CHEMBL1144276, “Synthesis and in vitro selective anti-Helicobacter pylori activity of pyrazoline derivatives” (2005)
In brackets after ≈: the same amount, converted by molar mass.

Legend:
Format in all cases: functional
[1] = test system: Helicobacter pylori; assay: Minimal inhibitory concentration against 17 strains of Helicobacter pylori
Procedure, shortened: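 Agar dilution against 16 clinical isolates plus reference strain NCTC 11637 (four metronidazole-resistant). Twofold serial dilutions in Columbia agar with 10% horse serum and 0.25% yeast extract, 128 to 0.0039 µg/mL, plates made fresh. Inoculum: 72 h growth suspended in Wilkins Chalgren broth at 0.5 McFarland, 5 µL multipoint spots; 37 °C, 72 h, microaerobic (10% CO2).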

[2] = test system: Helicobacter pylori; assay: Minimal inhibitory concentration against metronidazole resistant Helicobacter pylori 20 strain
Procedure, shortened: (§1)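 Agar dilution. Columbia agar with 10% horse serum and 0.25% yeast extract holds serial twofold dilutions of compound, 128 to 0.0039 µg/mL, and plates are made on the day of use. Inoculum is 72 h growth suspended in Wilkins Chalgren broth to 0.5 McFarland, applied as 5 µL by multipoint inoculator. Plates are incubated 72 h at 37 °C, microaerobic (10% CO2).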

[3] = test system: Helicobacter pylori; assay: Minimal inhibitory concentration against metronidazole resistant Helicobacter pylori NCTC 11637 strain; procedure, shortened: as §1
[4] = test system: Helicobacter pylori; assay: Minimal inhibitory concentration against metronidazole resistant Helicobacter pylori 19 strain; procedure, shortened: as §1
[5] = test system: Helicobacter pylori; assay: Minimal inhibitory concentration against metronidazole resistant Helicobacter pylori 8 strain; procedure, shortened: as §1

MIC50 [1] | MIC90 [1] | Compound | MIC [2] | MIC [3] | MIC [4] | MIC [5]
32 µg/mL (≈ 103 µM) | 128 µg/mL (≈ 412 µM) | CC(=O)N1N=C(c2c(O)cccc2O)CC1c1ccc(C)cc1 (configuration not stated) | – | – | – | –
8 µg/mL (≈ 25.8 µM) | 16 µg/mL (≈ 51.6 µM) | COc1ccccc1C1CC(c2ccc(O)cc2)=NN1C(C)=O (configuration not stated) | – | – | – | –
4 µg/mL (≈ 13.4 µM) | 8 µg/mL (≈ 26.8 µM) | CC(=O)N1N=C(c2ccccc2)CC1c1ccc(Cl)cc1 (configuration not stated) | – | – | – | –

Compound | MIC50 [1] | MIC90 [1] | MIC [2] | MIC [3] | MIC [4] | MIC [5]
Cc1ncc([N+](=O)[O-])n1CCO [METRONIDAZOLE] | 0.5 µg/mL (≈ 2.92 µM) | 64 µg/mL (≈ 374 µM) | 64 µg/mL (≈ 374 µM) | 64 µg/mL (≈ 374 µM) | 64 µg/mL (≈ 374 µM) | 64 µg/mL (≈ 374 µM)
